From PubChem BioAssay
Sampled rows, rich in hits. Any-hit rate of the full collection: about 4%.
Ecoli rRNA inh = reduced GFP signal of wild-type E. coli, primary screen, bacterial rRNA inhibitor project, GFP/RFP fluorescence, OD600, single point; 1.6% of 350,000 active; GFP signal change (wild-type ribosome), % (concentration not given with the values); E. coli WT GFP vs humanized-ribosome RFP mutants, 24 h; active compounds read low; DMSO median 0, no signal -100; AID 720706, 2013;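 active = significant combined selectivity score with lowered wild-type GFP, culture density cut under 30%, mutant RFP and density less affected; inactive = any of these conditions unmet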
E-sel inducer = E-selectin induction in HUVECs, primary screen, imaging, HUVEC, immunofluorescence imaging, single point; P16581; normalized: neutral wells 0, TNF-alpha wells 100; activation, % at 7.58 µM; 0.37% of 260,000 active;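 active = mean E-selectin-positive cell signal at least 10% of the positive control, reached in at least 60% of replicates, without over 20% cell loss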
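Test system – human umbilical vein endothelial cells (HUVEC), E-selectin induction · Input – 3,000 HUVEC seeded per well · Buffer or medium – EGM-2, gelatin · Compound dosing – single-point compound dose · Detection – immunofluorescence imaging · Measure – percent E-selectin-positive cells · Controls – TNF-alpha high, DMSO low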
FGF22 binding-1 = binders of human FGF22 protein, primary screen, FGF22 synaptogenesis inhibitor project, biophysical, thermal shift, single point; activity (Tm shift, normalised), % at 9.99 µM; AID 651658, 2012; Fibroblast growth factor 22 (Homo sapiens), Q9HCT0; 1.5% of 340,000 active; recombinant FGF22 thermal shift, SYPRO orange fluorescence; percent of sucrose octasulfate shift, DMSO zero;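 active = mean Tm shift, scaled 0 neutral to 100 positive control, at about 1.3% or above, every replicate too, limit read from the data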
Target sequence (Q9HCT0 whole entry, looked up): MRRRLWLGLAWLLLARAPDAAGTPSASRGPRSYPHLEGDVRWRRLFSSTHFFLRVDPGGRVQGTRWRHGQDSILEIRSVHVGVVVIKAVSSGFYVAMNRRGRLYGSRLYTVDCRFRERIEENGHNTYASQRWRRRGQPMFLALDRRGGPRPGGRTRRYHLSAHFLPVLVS
SIRT5 block = SIRT5 desuccinylase inhibitors, primary screen, biochemical, fluorescence imaging, single point, set 5. AID 652115, 2013. 1.1% of 330,000 active. NAD-dependent protein deacylase sirtuin-5, mitochondrial (Homo sapiens), Q9NXA8. inhibition, % at 15 µM. Purified SirT5, succinyl-peptide AMC, trypsin-coupled fluorescence; in the data active = inhibition above about 15%
Target sequence (Q9NXA8 whole entry, looked up): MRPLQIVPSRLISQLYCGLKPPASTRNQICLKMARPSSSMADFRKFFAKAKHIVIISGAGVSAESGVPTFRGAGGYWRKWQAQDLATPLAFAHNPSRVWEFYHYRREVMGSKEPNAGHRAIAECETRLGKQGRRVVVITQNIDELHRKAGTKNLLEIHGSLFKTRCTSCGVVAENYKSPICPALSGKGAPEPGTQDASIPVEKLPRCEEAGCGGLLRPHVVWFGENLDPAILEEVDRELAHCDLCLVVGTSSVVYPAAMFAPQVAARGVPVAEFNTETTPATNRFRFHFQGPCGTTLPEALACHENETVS
FN deposition inh = inhibitors of fibronectin matrix deposition, primary screen, AH1F cells, Alexa488-fibronectin fluorescence, plate reader; AH1F fibroblasts, overnight; inhibition, % at 12.6 µM; 0.086% of 350,000 active; AID 743247, 2014;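 active = mean inhibition across replicates of 30% or more, regardless of how many single replicates reach that level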;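 also: positive control wells lacked labelled fibronectin entirely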
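Material: AH1F fibroblast monolayer depositing Alexa488-labelled fibronectin into matrix | Input: 10000 AH1F cells/well | Medium: DMEM plus 2% serum, read in PBS | Reagent: Alexa488-fibronectin, 24 nM final in well | Compound dosing: One dose per compound, pinned | Schedule: 1 h adhesion, overnight exposure | Measured by: Fluorescence at 485 nm excitation, 525 nm emission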
C2C12 statin = suppressors of statin myotoxicity in C2C12 myotubes, primary screen, cell-based, single point, plate reader; C2C12 myotubes + simvastatin, ATP luminescence, 48 h; scaled: DMSO 0, geranylgeraniol control 100; rescue of ATP level, % at 7.49 µM; 0.78% of 330,000 active;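 active = mean ATP rescue above about 67%, or every replicate alone reaching that limit, limit read from the data, passing the limit was not always enough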;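 also: myotubes were challenged with 10 µM simvastatin during compound exposure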
FGF22 binding-2 = binders of human FGF22 protein, dose response, FGF22 synaptogenesis inhibitor project, biophysical, thermal shift, cherry-pick retest | shares compounds with FGF22 binding-1 | recombinant FGF22 thermal shift, SYPRO orange fluorescence | thermal shift activity, °C (ΔTm) at 38 µM | 2% of 1,000 active | AID 720646, 2013;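 active = fitted rise in melting shift crosses a set limit at or below the top valid dose tested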
FGF22 TSA = binders of human FGF22 protein, dose response, FGF22 synaptogenesis inhibitor project, biophysical, thermal shift, dry powder; shares compounds with FGF22 binding-1; Thermal shift assay, SYPRO orange, melting temperature shift; Tm shift (activity), % at 38 µM; 50 tested, under 10 active; AID 743017, 2013;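 active = compounds whose fitted dose curve of melting temperature shift rises past a set threshold within the tested doses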
TSA no protein = compound-only thermal shift signal without protein, dose response, artefact control for FGF22 binder project, biochemical, cherry-picked samples, RT-PCR instrument | shares compounds with FGF22 binding-1 | compound-only SYPRO orange thermal shift counter-screen, no protein | AC50, µM (titrated, usually from 38 µM) | 2% of 1,000 active;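 active = rising signal whose fitted curve reaches the 0.54 level within the top valid dose, showing a melting point, actives reach about 13 µM in these data; inactive = the rest, including activity in the opposite direction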; also: value is where the raw curve crosses a fixed level and not half-maximal
* marks the source's active call; other numbers are inactive results; i = inactive; . = no result shown; [ ] = dose if it differs, or a comment.

SMILES | Ecoli rRNA inh | E-sel inducer | FGF22 binding-1 | SIRT5 block | FN deposition inh | C2C12 statin | FGF22 binding-2 | TSA no protein | others
Cc1ccc(S(=O)(=O)Nc2cccc3c2O[C@@H](CN(C)Cc2ccc4c(c2)OCO4)[C@H](C)CN([C@H](C)CO)C3=O)cc1 | 2.5 | 0.0 | -0.1 | 4.4 | . | 4.9 | . | .
C=CCOc1cccc(C(=O)/C=C2/C(=O)Nc3ccccc32)c1 | 5.4 | 0.0 | 0.2 | -1.0 | 15.4 | 15.2 | . | .
COc1ccc(N=NC2C(=O)N(c3ccccc3)N=C2C)cc1 (stereo not given) | 13.9 | 0.5 | 1.6* | -3.3 | 0.5 | . | -0.059 | i
Nc1ccc(C(=O)Nc2ccc(OC(F)(F)C(F)F)c(NC(=O)c3ccc(N)cc3)c2)cc1 | -12.8 | . | 1.7* | . | 4.2 | . | -0.694 | i
O=C(CNc1ccccc1OC(F)F)N1CCc2ccccc21 | 18.9 | . | 1.4* | -3.8 | . | . | 0.067 | i
COc1ccc(S(=O)(=O)N(C)C[C@@H]2Oc3c(NC(=O)c4cc(C)nn4C)cccc3C(=O)N([C@H](C)CO)C[C@H]2C)cc1 | 1.0 | -0.6 | 1.3* | 0.8 | . | -29.5 | 0.088[42 µM] | i
CC(C)C(=O)Nc1ccc2c(c1)C(=O)N(C)[C@@H]1CC[C@H](CC(=O)N[C@H](C)c3ccccc3)O[C@@H]1CO2 | 3.2 | 0.0 | 0.1 | . | 7.9 | -3.6 | . | .
CCN(CC)c1ccc2cc(S(=O)(=O)c3ccc(Cl)cc3)c(=O)oc2c1 | 14.6 | . | 24.1* | . | -2.3 | -18.8 | -0.141 | i
C[C@H](CO)N1C[C@H](C)[C@@H](CN(C)S(=O)(=O)c2cn(C)cn2)OCCCC[C@H](C)Oc2ccc(NC(=O)Nc3ccccc3)cc2C1=O | -0.3 | 1.0 | 0.1 | -1.8 | 0.7 | . | . | .
Cc1noc(C)c1NC(=O)Nc1ccc2c(c1)C(=O)N([C@H](C)CO)C[C@H](C)[C@@H](CN(C)C(=O)NC(C)C)OCCCC[C@@H](C)O2 | 0.8 | . | 0.1 | . | -2.0 | . | . | .
COc1cc(NC(=O)Nc2ccccc2)c(C(=O)O)cc1OC | . | . | . | . | . | 0.8 | . | .
COc1ccccc1-c1ccc([C@@H]2[C@H](CO)N(CC3CC3)C23CN(S(C)(=O)=O)C3)cc1 | -10.3 | 0.0 | -0.3 | 11.3 | -7.9 | . | . | .
CC(C)CC#Cc1ccc([C@H]2[C@@H](CO)N3C(=O)CN(C(=O)c4ccccn4)C[C@@H]23)cc1 | 2.8 | -0.2 | . | 0.9 | -3.9 | . | . | .
Cc1ccc(S(=O)(=O)Nc2ccc3c(c2)CC(=O)N([C@@H](C)CO)C[C@H](C)[C@@H](CN(C)S(C)(=O)=O)O3)cc1 | 3.0 | 0.0 | 2.2* | 3.2 | 5.5 | 13.7 | 0.029 | i
CCCOc1ccc(/C=C/C(=O)O)cc1OC | 4.8 | . | 0.1 | -5.2 | . | 4.5 | . | .
COc1ccccc1NC(=O)c1cc2ccccc2o/c1=N\O | . | . | . | . | . | -2.6 | . | .
O=C(O)C1CSC(c2ccc3c(c2)OCO3)N1 (stereo not given) | 7.9 | 5.3 | 2.7* | 6.9 | -7.8 | . | 0.108 | i
CO[C@H]1CN(C)C(=O)c2cc(NC(=O)CC(F)(F)F)ccc2OC[C@@H](C)N(C(C)=O)C[C@H]1C | 0.5 | -0.1 | 22.9* | -2.2 | 0.0 | . | 0.119[42 µM] | i
CCCCNC(=O)c1onc(CSc2ccc(F)c(F)c2)c1C(=O)NCCCC | -6.1 | 0.3 | 30.9* | 3.3 | 12.9 | -10.2 | 0.026 | 6.27µM*
CCOC(=O)c1ccc(S(=O)(=O)Nc2cc(C(=O)O)ccc2Cl)cc1 | -19.6 | . | 2.2* | -0.6 | 6.9 | . | 0.053 | i
Cn1c(=O)[nH]c(=O)c2c1nc(SCC(O)CO)n2CCCc1ccccc1 (stereo not given) | 3.7 | . | 1.4* | -2.2 | -5.5 | 3.2 | 0.026 | i
CC(C)C#Cc1cnc2c(c1)C(=O)N([C@@H](C)CO)C[C@H](C)[C@H](CN(C)C(=O)c1cnccn1)O2 | 1.6 | -0.6 | 1.3* | 2.5 | 4.4 | 8.2 | 0.163[42 µM] | i
O=C(C[C@H]1CC[C@H](NC(=O)c2ccccn2)[C@H](CO)O1)NCc1cccc(F)c1 | 3.8 | 0.3 | -0.2 | 7.3 | . | -0.4 | . | .
O=S(=O)(Nc1nnc(C(F)(F)F)s1)c1ccc(Cl)cc1 | 15.3 | 0.0 | 2.6* | -0.5 | -3.4 | 10.7 | . | i | FGF22 TSA=0.3
O=C(Nc1ccc(Cl)cn1)c1cccc2ccccc12 | 11.4 | . | -0.3 | -0.4 | 8.0 | -54.5 | . | .
SMILES | Ecoli rRNA inh | E-sel inducer | FGF22 binding-1 | SIRT5 block | FN deposition inh | C2C12 statin | FGF22 binding-2 | TSA no protein | others
Cc1noc(C)c1NC(=O)N(C)C[C@H]1Oc2ccc(NC(=O)Cn3cnnn3)cc2C(=O)N([C@H](C)CO)C[C@H]1C | 1.5 | -6.6 | -0.4 | 0.6 | . | 22.7 | . | .
CC(=O)N1[C@H](CO)[C@@H](c2ccccc2)C12CN(C(=O)c1ccccn1)C2 | 1.4 | 0.1 | 1.3* | -7.2 | . | . | 0.132[42 µM] | i
Cc1cc(C)cc(N(C(=O)c2snc(C(N)=O)c2N)C(C(=O)NCC2CCCO2)c2ccc(C)o2)c1 (stereo not given) | 0.2 | . | 0.0 | -1.2 | -7.6 | 0.2 | . | .
O=C(COC(=O)CCCOc1ccc(Cl)cc1Cl)NCc1ccccc1 | -27.9 | . | 32.0* | -3.7 | -5.0 | . | 0.278 | i
Cc1nc2ccc(NC(=O)c3ccc(C)c(S(=O)(=O)N4CCOCC4)c3)cc2s1 | -5.3 | . | 1.6* | 0.8 | 0.4 | 0.9 | 0.043 | i
Fc1ccccc1Nc1n[nH]c(=S)s1 | 3.9 | . | 1.6* | 2.1 | . | . | -0.106 | i
